Experimental data published in ChEMBL document CHEMBL1122372, “Synthesis of aminomethyl-substituted cyclic imide derivatives for evaluation as anticonvulsants” (J Med Chem, 1983).
Active and inactive are the calls of the source. The rule behind the calls is not given here.

Tests used:
Mus musculus [1] = species: Mus musculus; test: (§1) Effective dose against maximal electroshock seizures in mice, at 0.5 hr; format: functional
Procedure, shortened: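 Phase II quantification in mice under the NINCDS Antiepileptic Drug Development Program. Protection against maximal electroshock, scored as prevention of tonic hindlimb extension, was measured at the time of peak effect, 0.5 h after dosing. Median effective dose was derived by probit analysis with 95% confidence intervals.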

Mus musculus [2] = test: Tested for anti maximal electroshock activity at 4 h; - denotes inactive up to 600 mg/kg; format: functional, organism-based; parameters: dose 600 mg/kg
Procedure, shortened: (§2)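 Phase I screen in mice run by the NINCDS Antiepileptic Drug Development Program. Four mice per dose, scored 0.5 and 4 h after dosing, for prevention of tonic hindlimb extension following maximal electroshock. Doses were 30, 100, 300 or 600 mg/kg. Activity is the lowest dose protecting at least one of four animals, provided a second trial confirms it.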

Mus musculus [3] = test: Tested for anti maximal electroshock activity at 0.5 hr at dose 100 mg/kg; ++=Compound is active at 100 mg/kg; format: functional, organism-based; procedure, shortened: as §2
Mus musculus [4] = test: Anti-pentylenetetrazole activity at 0.5 hr in mice […]; +=Compound is active at 300 mg/kg; format: functional, organism-based
Procedure, shortened: (§3)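 Phase I screen in mice run by the NINCDS Antiepileptic Drug Development Program. Four mice per dose, scored 0.5 and 4 h after dosing, for protection against seizures induced by 85 mg/kg subcutaneous pentylenetetrazole. Dose levels were 30, 100, 300 and 600 mg/kg. Activity is the lowest dose at which at least one of four animals is protected, confirmed in a second trial.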

Mus musculus [5] = test: Tested for rotarod neurotoxicity, number of deaths from respiratory depression among four animals given a dose 600 mg/kg was reported
Mus musculus [6] = test: Tested for anti-pentylenetetrazole activity in mice at 4 h; - denotes inactive up to 600 mg/kg; format: functional, organism-based; parameters: dose 600 mg/kg; procedure, shortened: as §3
Mus musculus [7] = test: Anti-pentylenetetrazole activity at 0.5 h; - denotes inactive up to 600 mg/kg; format: functional, organism-based; parameters: dose 600 mg/kg; procedure, shortened: as §3
[8] = Tested for rotarod neurotoxicity at dose 300 mg/kg; format: organism-based; parameters: dose 300 mg/kg; details: mouse, in vivo
Procedure, shortened: (§4)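 Phase I rotarod neurotoxicity in mice, run by the NINCDS Antiepileptic Drug Development Program. Doses were 30, 100, 300 or 600 mg/kg. Deaths from respiratory depression were counted among four animals given 600 mg/kg.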

Mus musculus [9] = test: Tested for anti maximal electroshock activity at 4 h; += Compound is active at 300 mg/kg; format: functional, organism-based; parameters: dose 300 mg/kg; procedure, shortened: as §2
Mus musculus [10] = species: Mus musculus; test: Effective dose against maximal electroshock seizures in mice, at 0.5 h; format: functional
Procedure, shortened: (§5)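 Phase II quantification in mice by the NINCDS Anticonvulsant Drug Development Program. Median effective dose against maximal electroshock-induced seizures, measured at the time of peak effect, 0.5 h. The 95% confidence intervals come from probit analysis.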

Mus musculus [11] = test: Tested for rotarod neurotoxicity, number of deaths from respiratory depression among four animals given a dose 600 mg/kg was reported; details: in vivo
Mus musculus [12] = species: Mus musculus; test: as §1; format: functional; procedure, shortened: as §5; remark: listed apart in the source
[13] = Tested for Neurotoxicity in rotarod test; format: toxicity, organism-based; details: mouse, in vivo; procedure, shortened: as §4
Mus musculus [14] = test: Tested for rotarod neurotoxicity, number of deaths from respiratory depression among four animals given a dose 600 mg/kg was reported; format: organism-based; parameters: dose 600 mg/kg; details: in vivo
Mus musculus [15] = test: Anti-pentylenetetrazole activity; - denotes inactive up to 600 mg/kg; format: functional, organism-based; parameters: dose 600 mg/kg; procedure, shortened: as §3
[16] = Tested for neurotoxicity in rotarod test; format: toxicity, organism-based; details: mouse, in vivo; procedure, shortened: as §4
Mus musculus [17] = test: Anti-pentylenetetrazole activity at 0.5 hr in mice […]; += Compound is active at 300 mg/kg; format: functional, organism-based; procedure, shortened: as §3
Mus musculus [18] = test: Tested for rotarod neurotoxicity, number of deaths from respiratory depression among four animals given a dose 600 mg/kg was reported; inactive; format: functional
Mus musculus [19] = test: Tested for anti maximal electroshock activity at 0.5 hr […]; += Compound is active at 300 mg/kg; format: functional, organism-based; procedure, shortened: as §2

CN1C(=O)CC(c2ccccc2)C1=O (stereo not given) [PHENSUXIMIDE]
ED50 (Mus musculus [1]): 112 mg/kg

CC(=O)NCC1(C)CC(=O)N(Cc2ccccc2)C1=O (stereo not given)
MES (Mus musculus [2]): Not toxic
MES (Mus musculus [3]): active at 100 mg/kg
PTZ (Mus musculus [4]): active at 300 mg/kg
NT (Mus musculus [5]): 0
PTZ (Mus musculus [6]): Not toxic

CC1(CN)CC(=O)N(Cc2ccccc2)C1=O (stereo not given)
PTZ (Mus musculus [7]): Not toxic
TD50 [8]: 228 mg/kg
MES (Mus musculus [9]): active at 300 mg/kg
ED50 (Mus musculus [10]): 66.4 mg/kg
PTZ (Mus musculus [6]): Not toxic
NT (Mus musculus [11]): 2

O=C1CC(CNCc2ccccc2)C(=O)N1Cc1ccccc1 (stereo not given)
MES (Mus musculus [2]): Not toxic
ED50 (Mus musculus [12]): 136 mg/kg
TD50 [13]: 267 mg/kg
NT (Mus musculus [14]): 4
PTZ (Mus musculus [15]): Not toxic
PTZ (Mus musculus [6]): Not toxic

Cl.NCC1CC(=O)N(Cc2ccccc2)C1=O (stereo not given)
MES (Mus musculus [2]): Not toxic
PTZ (Mus musculus [7]): Not toxic
ED50 (Mus musculus [10]): 108 mg/kg
TD50 [16]: 268 mg/kg
PTZ (Mus musculus [6]): Not toxic
NT (Mus musculus [11]): 4

CC(=O)NCC1CC(=O)N(Cc2ccccc2)C1=O (stereo not given)
MES (Mus musculus [2]): Not toxic
PTZ (Mus musculus [17]): active at 300 mg/kg
NT (Mus musculus [18]): 0
MES (Mus musculus [19]): active at 300 mg/kg
PTZ (Mus musculus [6]): Not toxic

CN1C(=O)CC(C)(c2ccccc2)C1=O (stereo not given) [METHSUXIMIDE]
ED50 (Mus musculus [1]): 76.3 mg/kg
